# Compound activity (PubChem)
# Most compounds without a hit are left out; they make up all but 4.1% or so of the library.
# KCNQ1 inh = inhibitors of human KCNQ1 potassium channel. P51787. CHO-K1 KCNQ1, FluxOR thallium flux fluorescence; stronger effect = higher value. B-score at 10 µM. 1.3% of 310,000 active. AID 2642;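 active = compounds whose thallium flux B-score, printed positive for inhibition, exceeds three library SD while starting fluorescence stays within three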;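 also: channel opened by potassium depolarization with thallium stimulus after 20 min compound exposure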
# hERG rescue = shields human hERG channel from block by proarrhythmic agents; Q12809; CHO-hERG, FluxOR thallium flux, dofetilide IC70 present; activation (rescue from dofetilide block), less the hit threshold, % at 10 µM; 0.51% of 310,000 active; AID 1511;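 active = activation above the mean of controls blocked by dofetilide plus 5 SD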;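 also: thallium influx through hERG after potassium depolarization seen as dye fluorescence rise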
# KCNK9 inh = inhibitors of human KCNK9 two-pore domain potassium channel. 1.2% of 310,000 active. Q9NPC2. HEK293 KCNK9, FluxOR thallium flux fluorescence; stronger effect = lower value. AID 488922. B-score at 10 µM;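 active = ratio B-score over 3 SD below the library mean, with starting fluorescence within 5 SD of its mean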;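 also: negative B-score means less thallium flux so channel inhibition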
# KCNK3 block = human KCNK3 channel inhibition, primary screen. O14649. CHO-KCNK3 thallium flux, FluxOR fluorescence; stronger effect = lower value. B-score at 10 µM. 0.84% of 340,000 active. AID 602410;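 active = B-score under library mean minus 4 SD, starting fluorescence ratio at most library mean plus 5 SD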;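 also: more negative B-score means stronger inhibition of thallium flux through KCNK3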
# Target sequence (O14649 whole entry, looked up): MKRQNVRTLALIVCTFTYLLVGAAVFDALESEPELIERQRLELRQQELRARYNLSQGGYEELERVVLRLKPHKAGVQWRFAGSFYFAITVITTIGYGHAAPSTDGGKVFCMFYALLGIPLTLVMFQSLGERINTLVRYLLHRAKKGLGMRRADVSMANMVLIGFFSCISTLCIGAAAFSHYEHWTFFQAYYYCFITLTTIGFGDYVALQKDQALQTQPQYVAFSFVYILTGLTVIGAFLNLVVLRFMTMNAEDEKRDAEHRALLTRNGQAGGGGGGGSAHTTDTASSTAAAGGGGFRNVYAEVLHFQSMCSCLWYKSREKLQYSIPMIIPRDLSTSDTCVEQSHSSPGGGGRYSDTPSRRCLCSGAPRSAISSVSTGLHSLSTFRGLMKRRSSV
# KCC2 mod = KCC2 (human) Cl- transport modulation | Q9H2X9 | KCC2 cells, thallium flux FluoZin-2 fluorescence | B-score of Tl+ flux slope (higher = more flux/activation; lower = inhibition) at 10 µM | 2.2% of 190,000 active;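 active = thallium flux slope and its plate-corrected score both differing from the plate sample mean at a set confidence after two filtering rounds, in either direction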;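 also: slope of fluorescence scaled to starting intensity during 10 to 20 s after thallium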
# KCNQ1 pot = potentiators or activators of human KCNQ1 potassium channel | AID 2648 | CHO-K1 KCNQ1, thallium flux FluxOR fluorescence; stronger effect = higher value | B-score at 10 µM | 0.35% of 310,000 active;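 active = fluorescence ratio B-score, a plate-corrected score, at least three library SD, with initial intensity B-score within 5 SD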
#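 Doses: Single concentration per compound, DMSO matched to controls | Test system: KCNQ1-transfected CHO-K1 cells | Timing: 90 min dye loading and 20 min compound exposure, both at room temperature | Measured by: Kinetic FluxOR thallium fluorescence, 10-s 1-Hz baseline, 110-s post-stimulus read | Medium: Assay buffer with matched DMSO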
# KCNK9 inh conf = confirmation of human KCNK9 potassium channel inhibitors | HEK293 KCNK9 cells, FluxOR thallium flux fluorescence | 43% of 4,900 active | inhibition, % at 10 µM | shares compounds with KCNK9 inh;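 active = thallium signal inhibited by more than 5 SD of the compound-free buffer control wells, on both duplicate plates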
# Kir2-1 spec = tests whether KCNK9 modulators also affect mouse Kir2.1 | shares compounds with KCNK9 inh | Kir2.1 cells, FluxOR thallium flux fluorescence | inhibition, % at 10 µM | 4% of 4,900 active | AID 492993;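 active = thallium signal drop more than 5 SD beyond the mean of the no-compound control wells, seen in both duplicate plates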;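 also: signal is fluorescence rise after thallium addition divided by baseline fluorescence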
# HEK293 Tl ctr = second check of KCNK9 modulator effects in non-induced HEK293 cells | 40% of 4,900 active | FluxOR thallium flux | shares compounds with KCNK9 inh | inhibition, % at 10 µM;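 active = thallium signal drop beyond 5 SD of the untreated control mean, on both duplicate plates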
# KCNK3 inh conf = human KCNK3 channel inhibition, confirmation assay; shares compounds with KCNK3 block; CHO-KCNK3 thallium flux, FluxOR fluorescence; 0% buffer, 100% carvedilol maximal block; ratio percent of control, % at 10 µM; 99% of 2,400 active;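 active = ratio percent of control, averaged over triplicates, above buffer control mean plus 5 SD, cut at about 64% in these data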;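 also: ratio is the fluorescence rise from min to max over baseline after thallium stimulus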
# KCNK3 uninduced = counter-screen for KCNK3 inhibitors: effect in non-induced cells; thallium flux ratio (lower = more inhibition) at 10 µM; shares compounds with KCNK3 block; 40% of 2,400 active; non-induced KCNK3 parental cells, FluxOR thallium flux; stronger effect = lower value; AID 651747;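 active = thallium flux ratio, averaged over three wells, more than 5 SD below the buffer control mean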;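 also: host cells are CHO cells without KCNK3 induction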
# Hits are given with their value; i = inactive; nt = no result shown.
SMILES,KCNQ1 inh,hERG rescue,KCNK9 inh,KCNK3 block,KCC2 mod,KCNQ1 pot,KCNK9 inh conf,Kir2-1 spec,HEK293 Tl ctr,KCNK3 inh conf,KCNK3 uninduced
CCCn1c(SCC#N)nc2c(c1=O)C1(CCCC1)Cc1ccccc1-2,i,i,-9.92,-10.1,nt,i,51.5%,i,29.0%,95.3,i
CCC(C)Nc1nc(N)c([N+](=O)[O-])c(Nc2cc(OC)ccc2OC)n1 (centres undefined),i,i,-9.75,i,i,i,39.5%,i,i,136.0,0.135
Cc1ccc2c(CN(C)Cc3ccc(Cl)cc3)cc(=O)oc2c1,i,i,-11.5,-15.9,nt,i,37.5%,i,43.5%,94.3,i
COc1ccc(C2CC(c3cccs3)=NN2C(=O)COC(=O)C2CCCCC2)cc1OC (centres undefined),i,i,-14.8,-9.58,i,i,43.0%,i,37.5%,103.3,i
N#Cc1ccc(/C=C\c2nccc3c2[nH]c2ccccc23)cc1,i,i,i,-9.95,i,i,nt,nt,nt,116.3,0.158
O=C(CNc1cccc2ccccc12)N/N=C/c1ccc([N+](=O)[O-])cc1,i,i,i,i,i,i,nt,nt,nt,nt,nt
O=C(Nc1ccc(Cl)c(S(=O)(=O)N2CCOCC2)c1)c1cc(-c2ccccn2)nc2ccccc12,i,i,-9.47,-8.84,i,i,i,i,i,123.3,i
COc1ccc(C(=O)OC(C(=O)c2ccccc2)c2ccccc2)cc1 (centres undefined),i,i,-18.6,-9.6,i,i,77.0%,i,46.5%,115.3,i
Fc1ccc(C(CCCn2nnc(-c3cccnc3)n2)c2ccc(F)cc2)cc1,15,i,-12.5,-15.3,i,i,55.0%,i,37.5%,148.3,i
Cc1cccc(Oc2cc(NC(=O)c3ccccc3)cc([N+](=O)[O-])c2)c1,6,i,-11.7,-11.6,i,i,64.0%,i,39.0%,133.0,0.149
CC1(c2ccc(Cl)cc2)NC(=O)N(CC(=O)N2CCc3ccccc32)C1=O (centres undefined),nt,nt,nt,i,nt,nt,nt,nt,nt,nt,nt
S=c1[nH]nc(CCc2ccccc2)n1-c1ccc(Cl)cc1,i,i,i,i,i,i,nt,nt,nt,nt,nt
CCN(CC(=O)Nc1ccccc1OC)C(=O)CC1CCCC1,nt,nt,nt,i,nt,nt,nt,nt,nt,nt,nt
Cn1ncc(C#N)c1/N=C/N(Cc1ccccc1)Cc1ccccc1,i,i,-15.4,-8.86,i,i,36.0%,i,29.0%,113.7,0.156
Cc1cccc(NC(=O)CSc2cc(C)c(C#N)c3nc4ccccc4n23)c1,i,i,i,i,nt,i,i,i,i,nt,nt
O=C(NCCCCc1ccccc1)C12CN(Cc3ccccc3)CC1C(c1ccc([N+](=O)[O-])cc1)=NO2 (centres undefined),i,i,i,i,i,i,nt,nt,nt,nt,nt
CCOC(=O)CN(C(=O)COc1nc(-c2ccccc2)cc(C)c1C#N)c1ccc(C)cc1,i,i,i,i,i,i,i,i,i,nt,nt
CCCSc1nc(N2CCOCC2)c2c(c1C#N)CC(C)(C)SC2,i,i,i,-9.49,i,i,nt,nt,nt,127.7,0.123
CCc1ccccc1NC(=O)CN(C)C(=O)c1cccc(S(=O)(=O)N2CCCCCC2)c1,nt,nt,nt,i,nt,nt,nt,nt,nt,nt,nt
COc1ccccc1C(c1nnnn1Cc1ccco1)N1CCN(c2cccc(C)c2C)CC1 (centres undefined),i,i,-14.3,-11.4,i,i,43.0%,i,37.5%,130.3,0.137
COc1ccc(NC(=O)CCCN2C(=O)CCC2=O)cc1Cl,i,i,i,i,i,i,nt,nt,nt,nt,nt
